According to ChEMBL document CHEMBL1124254, “Pumiliotoxin alkaloids: relationship of cardiotonic activity to sodium channel activity and phosphatidylinositol turnover” (1988):

Tests used:
Format in all cases: functional
[1] = species: Cavia porcellus; assay: Cardiotonic activity was measured in guinea pig atria at 54 uM concentration; Ranking
How it was run: (§1)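 Isolated atria suspended at 37 °C in Tyrode's solution aerated with O2-CO2 (95:5). After at least 1 h equilibration, cumulative dose-response curves for rate and force of spontaneous contractions were built by serial additions of alkaloid in methanol, at least 10 min apart. Effects given at 54 μM; values are averages of two to six experiments.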

[2] = species: Cavia porcellus; assay: Specific sodium influx was measured in guinea pig brain synaptoneurosomes at 100 uM concentration (10s of incubation)
[3] = species: Mus musculus; assay: Phosphoinositide (PI) breakdown was measured in mouse atria at 10 uM
How it was run: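 Male mouse (20-25 g) right and left atria were prelabelled for 60 min at 37 °C in Krebs-Henseleit buffer (pH 7.4) with 1 μM [3H]inositol. LiCl (10 mM final) was added, and agents were added 15 min later at 10 μM for 30 min at 37 °C. [3H]inositol phosphates in the TCA extract were separated by anion exchange. Results are percent of control, two to four determinations ± SEM.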

[4] = species: Cavia porcellus; assay: Phosphoinositide breakdown in guinea pig brain synaptoneurosomes.; parameters: concentration or dose not given beside the values
How it was run: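 Guinea pig cerebral cortex synaptoneurosomes (~1 mg protein per tube) were labelled 60 min at 37 °C with 1 μM [3H]inositol in Krebs-Henseleit buffer (pH 7.4). LiCl was added, and agents were added 10 min later for 90 min at 37 °C under O2-CO2. [3H]inositol 1-phosphate was isolated by anion exchange and counted. Results are percent of control, means ± SEM (n = 3) or single values at 10 μM.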

[5] = species: Cavia porcellus; assay: Cardiotonic activity was measured in guinea pig atria at 54 uM concentration; Ranking -; how it was run: as §1
[6] = species: Cavia porcellus; assay: Cardiotonic activity was measured in guinea pig atria at 18 uM concentration; Ranking
How it was run: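 Isolated spontaneously beating atria held at 37 °C in Tyrode's solution gassed with 95:5 O2-CO2, equilibrated at least 1 h. Alkaloid was added serially in methanol, at least 10 min apart, to build cumulative dose-response curves. Rate and force of spontaneous contractions were recorded. Values are averages of two to six experiments.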

| Compound | Activity [1] | Activity [2] | Activity [3] | Activity [4] | Activity [5] | Activity [6] |
| --- | --- | --- | --- | --- | --- | --- |
| C/C(=C\C[C@@H](C)/C=C1\CN2CCC[C@H]2[C@@](C)(O)C1)[C@@H](O)[C@H](C)O | Ranking |  |  |  |  |  |
| CCC(O)/C(C)=C/C[C@@H](C)/C=C1\CN2CCC[C@H]2[C@@](C)(O)C1 (stereo not given in full) | Ranking | 0.72 nM (mg of protein)-1 | 114% | 172% |  |  |
| C/C(=C\C[C@H](C)/C=C1\CN2CCC[C@H]2[C@@](C)(O)C1)[C@@H](O)[C@@H](C)O | Ranking |  |  | 110% |  |  |
| C/C(=C\C[C@@H](C)/C=C1\CN2CCC[C@H]2[C@@](C)(O)[C@H]1O)[C@@H](O)[C@@H](C)O | Ranking |  |  | 176% |  |  |
| CCCC[C@@H](C)/C=C1\CN2CCC[C@H]2[C@@](C)(O)C1 |  |  |  | 132% | Ranking - |  |
| CCC[C@@H](C)/C=C1\CN2CCC[C@H]2[C@@](C)(O)[C@@H]1O | Ranking |  |  | 138% |  |  |
| CC[C@H](O)/C(C)=C/C[C@@H](C)/C=C1\CN2CCC[C@H]2[C@@](C)(O)C1 | Ranking |  |  |  |  |  |
| C/C(=C\C[C@@H](C)/C=C1\CN2CCC[C@H]2[C@@](C)(O)C1)[C@@H](O)[C@@H](C)O |  | 3.05 nM (mg of protein)-1 | 150% | 280% |  |  |
| C[C@@H](/C=C1\CN2CCC[C@H]2[C@@](C)(O)C1)CCO |  |  |  | 110% | Ranking - |  |
| CC[C@H](O)/C(C)=C/C[C@@H](C)/C=C1\CN2CCC[C@H]2[C@@](C)(O)[C@@H]1O |  |  |  | 275% |  | Ranking |
| CCC[C@H](C)/C=C1\CN2CCC[C@H]2[C@@](C)(O)[C@H]1O |  |  |  | 116% | Ranking - |  |
| CC(O)CC[C@@H](C)/C=C1\CN2CCC[C@H]2[C@@](C)(O)C1 (stereo not given in full) | Ranking |  |  | 129% |  |  |
| C[C@H](/C=C1\CN2CCC[C@H]2[C@@](C)(O)C1)CCO |  |  |  | 115% | Ranking - |  |
| C/C(=C\C[C@@H](C)/C=C1\CN2CCC[C@H]2[C@@](C)(O)C1)[C@H](O)[C@H](C)O | Ranking |  |  | 129% |  |  |
| C/C(=C\C[C@@H](C)/C=C1\CN2CCC[C@H]2[C@@](C)(O)[C@@H]1O)[C@@H](O)[C@@H](C)O |  |  |  | 304% |  | Ranking |
| CCC(=O)/C(C)=C/C[C@@H](C)/C=C1\CN2CCC[C@H]2[C@@](C)(O)C1 |  |  |  | 109% | Ranking - |  |
| CCC(OC)/C(C)=C/C[C@@H](C)/C=C1\CN2CCC[C@H]2[C@@](C)(O)C1 (stereo not given in full) |  | 0.29 nM (mg of protein)-1 | 92% | 118% | Ranking - |  |
| C[C@@H](/C=C1\CN2CCC[C@H]2[C@@](C)(O)C1)CCOCc1ccccc1 |  |  |  | 102% | Ranking - |  |
| C=CCCCC/C=C1\CN2CCC[C@H]2[C@@](C)(O)C1 |  |  |  | 112% | Ranking - |  |
| CC[C@@H](O)/C(C)=C/C[C@@H](C)/C=C1\CN2CCC[C@H]2[C@@](C)(O)[C@@H]1O | Ranking |  |  | 137% |  |  |
| C[C@]1(O)C/C(=C/CCCCCCO)CN2CCC[C@H]21 |  |  |  | 122% | Ranking - |  |
